# Active and inactive are the calls of the source.
# Legend:
# [1] = molecular target: T1, 5-hydroxytryptamine receptor 2B (Homo sapiens, UniProt P41595); experiment: Agonist activity at recombinant human 5-HT2B receptor expressed in HEK293E cells assessed as induction of intracellular Ca2+ levels after 90 secs by Fluo-4-dye based FLIPR assay; format: cell-based, HEK293
# Outline: (§1)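 HEK293E cells stably expressing human receptor (VNV isoform for 5-HT2C; ~400−795 fmol/mg protein), grown in DMEM with 10% dialyzed FBS and G418. Cells plated at 20 000/well in serum-free DMEM overnight at 37 °C, then loaded 1 h at room temperature with 5 μM Fluo-4 in HBSS/25 mM HEPES. Eleven compound concentrations added on FLIPR, Ca2+ signal read for 90 s. EC50 from a four-parameter logistic fit, at least triplicate.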
# [2] = molecular target: 5-hydroxytryptamine receptor 2A (Homo sapiens, UniProt P28223); experiment: Agonist activity at recombinant human 5-HT2A receptor expressed in HEK293E cells assessed as induction of intracellular Ca2+ levels after 90 secs by Fluo-4-dye based FLIPR assay; format: cell-based, HEK293; outline: as §1
# [3] = molecular target: T2, 5-hydroxytryptamine receptor 2C (Homo sapiens) (UniProt P28335); experiment: Intrinsic activity at recombinant human 5-HT2C receptor expressed in HEK293E cells assessed as induction of intracellular Ca2+ levels after 90 secs by Fluo-4-dye based FLIPR assay relative to serotonin; format: functional, cell-based; details: HEK293
# T2 sequence (whole entry): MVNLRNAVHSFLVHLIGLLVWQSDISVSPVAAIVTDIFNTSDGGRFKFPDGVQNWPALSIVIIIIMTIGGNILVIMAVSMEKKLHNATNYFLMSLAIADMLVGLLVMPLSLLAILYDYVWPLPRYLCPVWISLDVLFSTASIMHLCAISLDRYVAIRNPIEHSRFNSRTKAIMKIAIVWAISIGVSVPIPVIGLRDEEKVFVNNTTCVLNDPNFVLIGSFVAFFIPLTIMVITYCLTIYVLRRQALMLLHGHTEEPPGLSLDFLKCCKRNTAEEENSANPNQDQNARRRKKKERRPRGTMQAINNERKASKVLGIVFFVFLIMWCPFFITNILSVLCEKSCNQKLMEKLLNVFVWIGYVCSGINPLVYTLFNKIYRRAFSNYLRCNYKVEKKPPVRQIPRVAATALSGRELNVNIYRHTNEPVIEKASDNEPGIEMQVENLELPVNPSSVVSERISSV
# Outline: (§2)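 FLIPR Fluo-4 Ca2+ assay in HEK293E cells stably expressing the human receptor (VNV isoform for 5-HT2C), eleven-point concentration series, 90 s read. Response normalized to 3 μM serotonin on the same plate (defined as IA = 1). Intrinsic activity taken from a four-parameter logistic fit.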
# [4] = molecular target: T3, 5-hydroxytryptamine receptor 2C (Homo sapiens, UniProt P28335); experiment: Agonist activity at recombinant human 5-HT2C receptor expressed in HEK293E cells assessed as induction of intracellular Ca2+ levels after 90 secs by Fluo-4-dye based FLIPR assay; format: functional, cell-based, HEK293; outline: as §1
# T3 sequence (P28335 whole entry): T2 sequence (whole entry)
# [5] = Metabolic stability in human liver microsomes assessed as parent compound remaining at […] after 10 mins; format: ADME, microsome; details: read-out: Stability
# [6] = Metabolic stability in rat liver microsomes assessed as parent compound remaining at […] after 10 mins; format: ADME, microsome; details: read-out: Stability
# [7] = Permeability of compound at pH 5.5 by PAMPA; format: physicochemical; details: read-out: permeability
# [8] = Permeability of compound at pH 7.4 by PAMPA; format: physicochemical; details: read-out: permeability
# [9] = Permeability across basolateral to apical side in human Caco2 cells; format: ADME, cell-based; details: Caco-2, read-out: permeability
# [10] = Permeability across apical to basolateral side in human Caco2 cells; format: ADME, cell-based; details: Caco-2, read-out: permeability
# [11] = Efflux ratio of permeability across basolateral to apical side in human Caco2 cells; format: ADME, cell-based; details: Caco-2
# [12] = Protein binding in human plasma; format: ADME, cell-free; details: read-out: PPB (converted)
# [13] = Protein binding in rat plasma; format: ADME, cell-free; details: read-out: PPB (converted)
# [14] = Half life in human microsomes; format: ADME, Microsome
# [15] = Half life in rat microsomes; format: ADME, Microsome
# [16] = Plasma concentration in Sprague-Dawley rat at 30 mg/kg, po measured at 7 hrs post dose by LC/MS-MS analysis; format: ADME, organism-based
# Outline: (§3)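 Male rats given 30 mg/kg orally in 0.15% docusate sodium/2% PVP-K/97.85% water. Plasma and brain were sampled at a single time point after dosing. Brain was diluted 1:2 (vol/weight) with water before homogenization (dilution factor 3). Concentrations were measured by LC/MS−MS after acetonitrile protein precipitation. Values are the average of three animals; B/P is the brain to plasma ratio.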
# [17] = Drug uptake in Sprague-Dawley rat brain at 30 mg/kg, po measured at 7 hrs post dose by LC/MS-MS analysis; format: ADME, organism-based; details: read-out: Drug uptake; outline: as §3
# [18] = Ratio of drug uptake in Sprague-Dawley rat brain to plasma at 30 mg/kg, po measured at 7 hrs post dose by LC/MS-MS analysis; format: ADME, organism-based; details: read-out: BPR; outline: as §3
# [19] = Plasma concentration in Sprague-Dawley rat at 1 mg/kg, iv measured at 1 hr post dose by LC/MS-MS analysis; format: ADME, organism-based
# [20] = Ratio of drug uptake in Sprague-Dawley rat brain to plasma at 1 mg/kg, iv measured at 1 hr post dose by LC/MS-MS analysis; format: ADME, organism-based; details: read-out: BPR
# [21] = Substrate activity at rat P-gp; format: ADME
# [22] = Substrate activity at human P-gp; format: ADME
# [23] = Drug uptake in Sprague-Dawley rat brain at 1 mg/kg, iv measured at 1 hr post dose by LC/MS-MS analysis
# Rattus norvegicus [24] = experiment: Antiobesity activity in ad libitum feeding Sprague-Dawley rat model assessed as reduction in food intake at 30 mg/kg, po administered at 60 mins prior to the onset of the dark cycle followed by incubation for first 8 hrs in light cycle and 12 hrs in dark cycle; format: functional; set-up: scale not given: the % may be the effect or the level left
# Outline: (§4)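 Male Sprague Dawley rats (~225 g; n = 6), trained in operant chambers, dosed orally with compound or vehicle (14% PPG, 1% Tween, 85% water) 60 min before dark onset. Food intake was monitored in individual boxes for 20 h (12 h dark plus first 8 h light). Percent reduction was computed from drug-treated versus vehicle-treated total intake.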
# [25] = molecular target: T1, 5-hydroxytryptamine receptor 2B; experiment: Intrinsic activity at recombinant human 5-HT2B receptor expressed in HEK293E cells assessed as induction of intracellular Ca2+ levels after 90 secs by Fluo-4-dye based FLIPR assay relative to serotonin; format: functional, cell-based; details: HEK293; outline: as §2
# [26] = Plasma concentration in Sprague-Dawley rat at 30 mg/kg, po measured at 3 hrs post dose by LC/MS-MS analysis; format: ADME, organism-based; outline: as §3
# [27] = Drug uptake in Sprague-Dawley rat brain at 30 mg/kg, po measured at 3 hrs post dose by LC/MS-MS analysis; format: ADME, organism-based; details: read-out: Drug uptake; outline: as §3
# [28] = Ratio of drug uptake in Sprague-Dawley rat brain to plasma at 30 mg/kg, po measured at 3 hrs post dose by LC/MS-MS analysis; format: ADME, organism-based; details: read-out: BPR; outline: as §3
# Rattus norvegicus [29] = experiment: Antiobesity activity in ad libitum feeding Sprague-Dawley rat model assessed as reduction in food pellet consumption administered po at 60 mins prior to the onset of the dark cycle followed by incubation for first 8 hrs in light cycle and 12 hrs in dark cycle; format: functional, organism-based; outline: as §4
# Rattus norvegicus [30] = experiment: Antiobesity activity in ad libitum feeding Sprague-Dawley rat model assessed as reduction in food pellet consumption at 3 to 10 mg/kg, po administered at 60 mins prior to the onset of the dark cycle measured at first 4 hrs post last dose; format: functional, organism-based
# Outline: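 Male Sprague Dawley rats (n = 6) dosed orally 60 min before dark onset with 3 or 10 mg/kg, in vehicle of 14% PPG, 1% Tween, 85% water. Food pellet consumption was recorded in operant boxes and compared with vehicle over the first 4 h.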
# Rattus norvegicus [31] = experiment: Antiobesity activity in ad libitum feeding Sprague-Dawley rat model assessed as reduction in food pellet consumption at 30 mg/kg, po administered at 60 mins prior to the onset of the dark cycle followed by incubation for first 8 hrs in light cycle and 12 hrs in dark cycle; format: functional; set-up: scale not given: the % may be the effect or the level left; outline: as §4
# Rattus norvegicus [32] = experiment: Antiobesity activity in ad libitum feeding Sprague-Dawley rat model assessed as reduction in food intake at 30 mg/kg, po administered at 60 mins prior to the onset of the dark cycle followed by incubation for first 8 hrs in light cycle and 12 hrs in dark cycle in presence of 5-HT2C anatgonist SB-243213; format: functional; set-up: scale not given: the % may be the effect or the level left
# Rattus norvegicus [33] = experiment: Toxicity in ad libitum feeding Sprague-Dawley rat model assessed as effect on locomotor activity at 3 to 30 mg/kg, po administered at 60 mins prior to the onset of the dark cycle followed by incubation for first 8 hrs in light cycle and 12 hrs in dark cycle; format: organism-based; details: in vivo
# Rattus norvegicus [34] = experiment: Toxicity in ad libitum feeding Sprague-Dawley rat model assessed as reduction in water intake at 3 to 30 mg/kg, po administered at 60 mins prior to the onset of the dark cycle followed by incubation for first 8 hrs in light cycle and 12 hrs in dark cycle; format: organism-based; details: in vivo
# T1 sequence (P41595 whole entry, canonical isoform): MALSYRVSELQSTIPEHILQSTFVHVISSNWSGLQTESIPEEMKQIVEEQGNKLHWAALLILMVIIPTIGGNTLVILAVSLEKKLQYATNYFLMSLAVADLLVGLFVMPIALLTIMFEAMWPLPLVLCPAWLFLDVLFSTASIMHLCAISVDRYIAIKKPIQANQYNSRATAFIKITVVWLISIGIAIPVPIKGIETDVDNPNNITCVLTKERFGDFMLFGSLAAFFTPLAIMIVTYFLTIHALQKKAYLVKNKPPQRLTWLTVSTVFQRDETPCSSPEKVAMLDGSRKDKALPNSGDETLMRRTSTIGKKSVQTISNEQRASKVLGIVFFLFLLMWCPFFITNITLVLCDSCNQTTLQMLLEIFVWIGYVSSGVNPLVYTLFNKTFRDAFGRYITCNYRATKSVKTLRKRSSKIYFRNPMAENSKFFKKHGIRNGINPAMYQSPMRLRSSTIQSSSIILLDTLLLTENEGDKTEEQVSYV
# 5-hydroxytryptamine receptor 2A, sequence (P28223 whole entry): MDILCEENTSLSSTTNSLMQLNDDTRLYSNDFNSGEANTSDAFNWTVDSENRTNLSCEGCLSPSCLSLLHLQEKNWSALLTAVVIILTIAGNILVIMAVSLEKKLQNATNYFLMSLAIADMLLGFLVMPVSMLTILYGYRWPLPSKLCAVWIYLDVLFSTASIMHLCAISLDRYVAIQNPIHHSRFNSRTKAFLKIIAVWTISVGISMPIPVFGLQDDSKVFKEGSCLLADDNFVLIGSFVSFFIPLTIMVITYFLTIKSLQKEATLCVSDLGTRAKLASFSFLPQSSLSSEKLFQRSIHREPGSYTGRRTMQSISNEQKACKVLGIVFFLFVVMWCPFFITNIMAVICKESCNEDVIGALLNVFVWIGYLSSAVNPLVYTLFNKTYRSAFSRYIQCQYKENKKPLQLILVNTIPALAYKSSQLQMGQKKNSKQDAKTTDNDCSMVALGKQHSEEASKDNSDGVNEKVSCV
smiles,measurement,setting,value
Cc1nc(-c2cccc3ccccc23)sc1C(=O)N1CCC(CO)CC1,EC50,[1],> 10 µM
same,EC50,[2],> 10 µM
same,Intrinsic activity,[3],1 to 1.1
same,EC50,[4],0.006 µM
same,remaining at 10 min,[5],80%
same,remaining at 10 min,[6],24%
same,Papp,[7],607 nm/s
same,Papp,[8],739 nm/s
same,Papp B→A,[9],175 nm/s
same,Papp A→B,[10],329 nm/s
same,efflux ratio,[11],0.5
same,fraction unbound,[12],0.005
same,fraction unbound,[13],0.004
same,half-life,[14],21 min
same,half-life,[15],6 min
same,concentration at 7 h,[16],0.736 µM
same,concentration at 7 h,[17],0.035 µM
same,Kp at 7 h,[18],0.05
same,concentration at 1 h,[19],0.569 µM
same,Kp at 1 h,[20],0.15
same,Activity,[21],Active
same,Activity,[22],Not Active
same,concentration at 1 h,[23],0.076 µM
CCn1nc(-c2cccc3cccnc23)cc1-c1ccc(N)nn1,EC50,[1],0.048 µM
same,EC50,[2],0.635 µM
same,Intrinsic activity,[3],0.8
same,EC50,[4],0.005 µM
same,Activity,Rattus norvegicus [24],38%
same,remaining at 10 min,[5],61%
same,Intrinsic activity,[25],0.2
same,Papp,[7],727 nm/s
same,Papp,[8],889 nm/s
same,Papp B→A,[9],528 nm/s
same,Papp A→B,[10],777 nm/s
same,efflux ratio,[11],0.7
same,fraction unbound,[12],0.062
same,fraction unbound,[13],0.079
same,half-life,[14],16 min
same,half-life,[15],25 min
same,concentration at 3 h,[26],7.54 µM
same,concentration at 3 h,[27],3.92 µM
same,Kp at 3 h,[28],0.9
same,Activity,Rattus norvegicus [29],Dose-dependent effect
same,Activity,Rattus norvegicus [30],Active
same,Activity,Rattus norvegicus [31],24%
same,Activity,Rattus norvegicus [32],12%
same,Activity,Rattus norvegicus [33],Non-Toxic
same,Activity,Rattus norvegicus [34],Non-Toxic

# Source: ChEMBL document CHEMBL4011636, “Utilization of an Active Site Mutant Receptor for the Identification of Potent and Selective Atypical 5-HT2C Receptor Agonists” (J Med Chem, 2017)
